From ChEMBL document CHEMBL5625173, “Antimycobacterial pyridine carboxamides: From design to in vivo activity” (Eur J Med Chem, 2023)
Values after ≈ are worked out from the molar mass of the structure shown.

How the values were obtained:
Mycolicibacterium aurum = experiment: Antimycobacterial activity against Mycobacterium aurum by alamar blue staining based microplate analysis; format: functional
In short: (§1)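 Microplate Alamar Blue assay, one of six mycobacterial strains tested (Mtb H37Rv, Mtb H37Ra, M. kansasii, M. avium, M. smegmatis, M. aurum); value reported as MIC.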

[1] = Cytotoxicity against human HepG2 cells assessed as inhibition of cell viability; format: toxicity, cell-based
[2] = system: Mycobacterium tuberculosis; experiment: Antimycobacterial activity against Mycobacterium tuberculosis H37Ra by alamar blue staining based microplate analysis; format: functional
In short: (§2)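 Microplate Alamar Blue assay. MIC values read at pH 6.6 (neutral). One acidic-pH test at pH 5.6 is footnoted separately.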

Mycobacterium avium = experiment: Antimycobacterial activity against Mycobacterium avium by alamar blue staining based microplate analysis; format: functional; in short: as §2
Mycobacterium kansasii = experiment: Antimycobacterial activity against Mycobacterium kansasii by alamar blue staining based microplate analysis; format: functional; in short: as §1
[3] = system: Mycolicibacterium smegmatis; experiment: Antimycobacterial activity against Mycobacterium smegmatis by alamar blue staining based microplate analysis; format: functional; in short: as §1
[4] = system: Mycobacterium tuberculosis; experiment: Antimycobacterial activity against Mycobacterium tuberculosis H37Rv by alamar blue staining based microplate analysis; format: functional; in short: as §2
[5] = Selectivity index, ratio of IC50 for cytotoxicity against human HepG2 cells to MIC for antimycobacterial activity against Mycobacterium tuberculosis H37Rv; format: toxicity, cell-based; conditions: read-out: Selectivity Index

SMILES | MIC (Mycolicibacterium aurum) [µg/mL] | IC50 [1] [mM] | MIC [2] [µg/mL] | MIC (Mycobacterium avium) [µg/mL] | MIC (Mycobacterium kansasii) [µg/mL] | MIC [3] [µg/mL] | MIC [4] [µg/mL] | selectivity ratio [5]
O=C(Nc1cncc(Cl)n1)c1ccc2ccccc2n1 | ≥ 125 | > 0.025 | ≥ 125 | > 25 | > 25 | ≥ 125 | > 25 | –
O=C(O)c1ccc(NC(=O)c2ccc3ccccc3n2)cc1 | 62.5 (≈ 214 µM) | > 0.05 | 31.2 (≈ 107 µM) | 25 (≈ 85.5 µM) | 25 (≈ 85.5 µM) | ≥ 500 | 25 (≈ 85.5 µM) | > 0.6
O=C(Nc1ccc(C(=O)O)c(O)c1)c1cccc(C(F)(F)F)n1 | 62.5 (≈ 192 µM) | > 0.163 | 31.2 (≈ 95.8 µM) | 12.5 (≈ 38.3 µM) | 12.5 (≈ 38.3 µM) | 250 (≈ 766 µM) | 3.13 (≈ 9.59 µM) | 34.1
O=C(Nc1cnccn1)c1ccc2ccccc2n1 | ≥ 125 | > 0.1 | ≥ 125 | > 100 | > 100 | ≥ 125 | > 100 | –
Nc1cncc(Cl)n1 | ≥ 500 | > 1 | ≥ 500 | > 100 | > 100 | ≥ 500 | > 100 | –
Cc1cc(C(=O)Nc2cncc(Cl)n2)ccn1 | 250 (≈ 1010 µM) | > 1 | ≥ 500 | > 100 | > 100 | ≥ 500 | > 100 | –
O=C(Nc1ccc(C(=O)O)c(O)c1)c1cccc(Cl)n1 | 125 (≈ 427 µM) | > 1 | 125 (≈ 427 µM) | 100 (≈ 342 µM) | > 100 | 125 (≈ 427 µM) | 3.13 (≈ 10.7 µM) | 93.5
O=C(Nc1cnccn1)c1ccncc1 | ≥ 500 | > 1 | ≥ 500 | > 100 | > 100 | ≥ 500 | > 100 | –
CO[C@H]1/C=C/O[C@@]2(C)Oc3c(C)c(O)c4c(O)c(c(/C=N/N5CCN(C)CC5)c(O)c4c3C2=O)NC(=O)/C(C)=C\C=C\[C@H](C)[C@H](O)[C@@H](C)[C@@H](O)[C@@H](C)[C@H](OC(C)=O)[C@@H]1C [RIFAMPIN] | 0.198 (≈ 0.241 µM) | > 0.5 | 0.003 (≈ 0.00365 µM) | – | – | 12.5 (≈ 15.2 µM) | – | –
O=C(Nc1cnccn1)c1ccc(C(F)(F)F)cn1 | ≥ 500 | > 0.146 | ≥ 500 | > 100 | 6.25 (≈ 23.3 µM) | ≥ 500 | 50 (≈ 186 µM) | –
COc1ccnc(C(=O)Nc2cnccn2)c1 | ≥ 250 | > 0.25 | ≥ 250 | > 100 | 50 (≈ 217 µM) | ≥ 250 | > 100 | –
Nc1cnccn1 | ≥ 500 | > 1 | ≥ 500 | > 100 | > 100 | ≥ 500 | > 100 | –
O=C(O)c1ccc(NC(=O)c2ccccn2)cc1 | 250 (≈ 1030 µM) | > 0.25 | 125 (≈ 516 µM) | > 100 | > 100 | ≥ 500 | > 100 | –
NC(=O)c1cnccn1 [PYRAZINAMIDE] | ≥ 500 | > 1 | ≥ 500 | > 100 | > 100 | ≥ 500 | > 100 | –
Cc1cc(C(=O)Nc2ccc(C(=O)O)c(O)c2)ccn1 | ≥ 125 | > 1 | ≥ 125 | > 100 | > 100 | ≥ 125 | 12.5 (≈ 45.9 µM) | 21.8
Cc1cc(C(=O)Nc2ccc(C(=O)O)c(O)c2)cc(O)n1 | ≥ 500 | > 1 | ≥ 500 | > 100 | > 100 | ≥ 500 | 6.25 (≈ 21.7 µM) | 46.1
O=C(Nc1ccc(C(=O)O)c(O)c1)c1ccncc1 | ≥ 125 | > 1 | ≥ 125 | 100 (≈ 387 µM) | 50 (≈ 194 µM) | ≥ 125 | 3.13 (≈ 12.1 µM) | 82.5
